In ChEMBL document CHEMBL1150594, “Suberosols A-D, four new sesquiterpenes with beta-caryophyllene skeletons from a Taiwanese gorgonian coral Subergorgia suberosa” (2002):
In brackets after ≈: the same amount, converted by molar mass.

How the values were obtained:
Assay type in all cases: functional
Settings in all cases: read-out: ED50 (the source's name)
P388 = assay: Cytotoxicity against mouse P388 cells by MTT assay
Method in brief: (§1)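 Growth inhibition of cancer cells read by a modified MTT colorimetric method, following a previously described procedure. P-388 cells were obtained from an academic laboratory; A549 and HT-29 cells came from the American Type Culture Collection.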

A549 = assay: Cytotoxicity against human A549 cells by MTT assay; method in brief: as §1
HT-29 = assay: Cytotoxicity against human HT-29 cells by MTT assay; method in brief: as §1

| SMILES | EC50 (P388) [µg/mL] | EC50 (A549) [µg/mL] | EC50 (HT-29) [µg/mL] |
| --- | --- | --- | --- |
| C=C1CC/C=C(\C)C(=O)C[C@@H]2[C@@H]1CC2(C)C [BUDDLEDIN C] | 4.6 (≈ 21.1 µM) | 3.8 (≈ 17.4 µM) | 3.6 (≈ 16.5 µM) |
| C=C1CC/C=C(/C)[C@@H](O)C[C@@H]2[C@@H]1CC2(C)C [SUBEROSOL D] | 3.3 (≈ 15 µM) | 4.2 (≈ 19.1 µM) | 3.8 (≈ 17.2 µM) |
| C=C1CC[C@H]2O[C@]2(C)[C@@H](O)C[C@@H]2[C@@H]1CC2(C)C [SUBEROSOL A] | 3.8 (≈ 16.1 µM) | > 50 | > 50 |
| C=C1CC/C=C(/C)C(=O)C[C@@H]2[C@@H]1CC2(C)C [BUDDLEDIN D] | 6.3 (≈ 28.9 µM) | 8.9 (≈ 40.8 µM) | 6.6 (≈ 30.2 µM) |
| C=C1CC/C=C(\C)[C@H](O)C[C@@H]2[C@@H]1CC2(C)C [SUBEROSOL C] | 2.1 (≈ 9.53 µM) | 5.6 (≈ 25.4 µM) | 2.3 (≈ 10.4 µM) |
| C=C1CC[C@H]2O[C@]2(C)[C@H](O)C[C@@H]2[C@@H]1CC2(C)C [SUBEROSOL B] | 7.4 (≈ 31.3 µM) | > 50 | > 50 |
